Rows were chosen to be rich in hits. Some 1.3% of all compounds tested hit in one or more screens of this group.
Calb biofilm kill – mixture kills Candida albicans biofilm cells; C. albicans biofilm persisters + clotrimazole, fluorescence viability; primary screen in compound mixtures of four per well; inhibition, % at 7.6 µM; actives 0.02% (n = 120,000);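 active = inhibition above 30.3% in the primary screen of four-compound pools, then above 30% when the compound was retested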;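 note: compounds exposed to preformed 24 h biofilms for 48 h; 0% = untreated biofilm control and 100% = clotrimazole plus chlorhexidine kill blank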
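Test system: C. albicans biofilms. Buffer or medium: RPMI/MOPS medium, pH 7.0. Timing: 48 h compound exposure at 37 °C. Technique: Alamar Blue fluorescence. Evaluation: percent inhibition of biofilm viability.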
S1P4 antagonist – blocks the human S1P4 receptor | S1P4-expressing cells, antagonist mode, reporter read-out | inhibition, % at 4.98 µM | actives 0.26% (n = 220,000) | AID 1510; in the data active = inhibition above about 29%;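 note: 0% = wells stimulated with agonist and 100% = vehicle wells without agonist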
Target sequence (O95977 whole entry, looked up): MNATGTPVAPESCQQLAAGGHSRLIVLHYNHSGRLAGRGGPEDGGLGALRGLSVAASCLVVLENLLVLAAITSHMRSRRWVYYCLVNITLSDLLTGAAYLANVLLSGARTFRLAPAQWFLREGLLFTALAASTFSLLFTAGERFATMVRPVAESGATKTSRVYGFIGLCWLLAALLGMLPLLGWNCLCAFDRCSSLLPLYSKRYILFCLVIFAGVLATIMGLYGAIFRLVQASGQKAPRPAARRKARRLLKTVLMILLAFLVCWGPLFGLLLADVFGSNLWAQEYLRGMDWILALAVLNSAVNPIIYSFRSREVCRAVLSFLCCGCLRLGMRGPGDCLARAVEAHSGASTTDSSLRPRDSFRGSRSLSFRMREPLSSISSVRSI
S1P4 agonist – activates the human S1P4 receptor | O95977 | S1P4-expressing cell line, agonist reporter assay | activation, % at 4.98 µM | actives 0.35% (n = 220,000) | AID 1509; in the data active = activation above about 11%;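 note: 0% = DMSO vehicle and 100% = reference agonist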
TbHK1 inh – blocks Trypanosoma brucei hexokinase 1 activity; recombinant TbHK1, G6PDH-coupled NADH A340; inhibition, % at 10 µM; actives 0.11% (n = 220,000);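 active = inhibition of 50% or more in the single-dose primary screen; inactive = inhibition below 50%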
S1P3 antagonist – S1P3 (human) receptor antagonism | CHO S1P3 NFAT-BLA reporter, FRET fluorescence, antagonist mode | Q99500 | actives 0.27% (n = 170,000) | inhibition, % at 4.98 µM;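 active = inhibition above the plate cutoff, the mean inhibition of test wells on that plate plus 3 SD, cut at about 28% in these data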;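 note: cells challenged with S1P at its EC80 of 0.8 µM; blue over green emission ratio from cleaved BLA substrate after 4 h stimulation; 0% = S1P-stimulated wells and 100% = unstimulated DMSO-only wells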
Dynein transport – blocks dynein driven cargo transport along microtubules; AID 1381; 3617.4 mouse cells, GR-EGFP nuclear translocation imaging; test concentration mostly 20 µM; stimulated with dexamethasone, 1 µM; stronger effect = lower value; z-score, hits read low; actives 0.47% (n = 220,000);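 active = plate z-score of nuclear minus cytoplasmic receptor signal below a set negative limit, without overly bright fluorescence or cell loss, cut at about -3.5 in these data, passing the limit was not always enough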;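 note: z-score of nuclear minus cytoplasmic ring GR-EGFP intensity difference per well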
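Buffer or medium: tet-free, stripped-serum medium; Also added: dexamethasone, 1.0 µM final; Technique: high-content fluorescence imaging after fixation; Times: 48 h induction, 1 h compound, 30 min dex at 37 °C; Read-out: per-cell GR-EGFP intensity, nucleus versus surrounding cytoplasmic ring, well-averaged.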
S1P4 ag conf – human S1P4 agonism, confirmation | actives 7% (n = 740) | activation, % at 4.98 µM | S1P4 agonist cell-based reporter assay | shares compounds with S1P4 agonist | AID 1523; in the data active = activation above about 12%;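 note: 0% = vehicle and 100% = full reference agonist response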
S1P1 agonist – human S1P1 agonism as S1P4 agonist counter-screen | AID 1563 | S1P1 agonist cell-based assay, activation | activation, % at 4.98 µM | shares compounds with S1P4 agonist | actives 4% (n = 740); in the data active = activation above about 21%;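 note: 0% = vehicle wells and 100% = reference agonist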
Target sequence (P21453 whole entry, looked up): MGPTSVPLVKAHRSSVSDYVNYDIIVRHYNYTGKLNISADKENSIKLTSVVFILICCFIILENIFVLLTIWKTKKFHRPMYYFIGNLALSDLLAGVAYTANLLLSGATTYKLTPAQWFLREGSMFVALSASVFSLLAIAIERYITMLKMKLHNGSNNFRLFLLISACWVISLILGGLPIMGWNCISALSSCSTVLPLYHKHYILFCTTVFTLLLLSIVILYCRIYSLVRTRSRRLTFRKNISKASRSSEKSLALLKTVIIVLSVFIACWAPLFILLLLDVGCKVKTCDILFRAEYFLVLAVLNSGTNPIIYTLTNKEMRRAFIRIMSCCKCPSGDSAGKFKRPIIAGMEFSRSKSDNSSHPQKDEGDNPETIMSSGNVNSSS
Starred values were filed as active, the others as inactive.

How did CCNc1nc2nc3ccc(C)cn3c(=O)c2cc1C(=O)NCC1CCCO1 (stereo not given) do in these assays?
Calb biofilm kill: 13.8; S1P4 antagonist: -23.0; S1P4 agonist: 12.9*; TbHK1 inh: -2.1; S1P3 antagonist: -29.0; Dynein transport: -0.914; S1P4 ag conf: 2.3; S1P1 agonist: 8.4

How did NC(=O)CS(=O)(=O)c1ccc(Cl)cc1 do in these assays?
Calb biofilm kill: 15.5; S1P4 antagonist: -10.1; S1P4 agonist: 25.0*; TbHK1 inh: 5.4; S1P3 antagonist: 1.9; Dynein transport: -0.671; S1P4 ag conf: -1.7; S1P1 agonist: -3.0

How did COC(=O)c1ccc(-n2c(C)cc(C(=O)COC(=O)CNS(=O)(=O)c3ccc(C)cc3)c2C)cc1 do in these assays?
Calb biofilm kill: 13.3; S1P4 antagonist: -16.4; S1P4 agonist: -0.2; TbHK1 inh: 0.4; S1P3 antagonist: -2.6; Dynein transport: -0.154

How did Cc1ccc(NC(=O)C2(S(=O)(=O)c3ccc(C)cc3)CC2)cc1 do in these assays?
S1P4 antagonist: 4.6; S1P4 agonist: 1.0; TbHK1 inh: -4.2; Dynein transport: 1.43

Results for CN(C)CCNCCCOc1ccccc1-c1ccccc1 ?
Calb biofilm kill: 8.0; S1P4 antagonist: 3.5; S1P4 agonist: -0.1; TbHK1 inh: 0.7; S1P3 antagonist: -4.8; Dynein transport: -0.397

What do the screens show for `CCN(CC)CCNc1ccc2nnc(CCNS(=O)(=O)c3ccc(C)cc3)n2n1`?
Calb biofilm kill: 12.1; S1P4 antagonist: 6.7; S1P4 agonist: -0.3; TbHK1 inh: -0.7; S1P3 antagonist: -5.1; Dynein transport: -0.492

What do the screens show for `CSc1nc(N)n2nc(C(C)(C)C)cc2n1`?
Calb biofilm kill: 15.3; S1P4 antagonist: -16.9; S1P4 agonist: 22.7*; TbHK1 inh: -10.2; S1P3 antagonist: -4.4; Dynein transport: 0.524; S1P4 ag conf: -2.4; S1P1 agonist: -5.0

What do the screens show for `CC(C)c1ccc(/C=C2\C(=O)N(CCN3CCOCC3)C(=S)N2C)cc1`?
Calb biofilm kill: 10.0; S1P4 antagonist: 4.1; S1P4 agonist: 43.4*; TbHK1 inh: -15.0; S1P3 antagonist: 1.4; Dynein transport: -2.3; S1P4 ag conf: -1.5; S1P1 agonist: -3.8

How did C/C(=N/NC(=O)c1ccccn1)c1ccco1 do in these assays?
S1P4 antagonist: 12.5; S1P4 agonist: -0.5; TbHK1 inh: -20.1; Dynein transport: 0.25

What do the screens show for `CC1=CC(C)(C)[N+](C)=CN1c1ccccc1`?
Calb biofilm kill: 15.0; S1P4 antagonist: -7.5; S1P4 agonist: 32.7*; TbHK1 inh: -5.5; S1P3 antagonist: -6.8; Dynein transport: -0.516; S1P4 ag conf: -1.5; S1P1 agonist: 4.1

How did Cn1c(SCc2cccc(Br)c2)nnc1-c1ccccn1 do in these assays?
Calb biofilm kill: 20.5; S1P4 antagonist: -8.9; S1P4 agonist: 2.4; TbHK1 inh: 2.9; S1P3 antagonist: 3.9; Dynein transport: -1.24

Results for COc1ccc(C2CC(c3ccc4ccccc4c3)=NN2C(=O)CNC2CCCCC2)cc1 (stereo not given) ?
Calb biofilm kill: 4.6; S1P4 antagonist: 5.2; S1P4 agonist: -1.0; TbHK1 inh: 1.4; S1P3 antagonist: -11.4; Dynein transport: 0.717

How did Fc1ccc(-c2nnc3ccccn23)cc1 do in these assays?
Calb biofilm kill: 13.3; S1P4 antagonist: 1.2; S1P4 agonist: 29.3*; TbHK1 inh: -5.3; S1P3 antagonist: -5.4; Dynein transport: -0.362; S1P4 ag conf: -2.0; S1P1 agonist: 1.9

How did COc1cccc(-n2nc(C(C)=O)c(C#N)c2-c2ccco2)c1 do in these assays?
Calb biofilm kill: 7.2; S1P4 antagonist: 0.4; S1P4 agonist: 37.8*; TbHK1 inh: 3.7; S1P3 antagonist: -2.4; Dynein transport: 0.487; S1P4 ag conf: -2.2; S1P1 agonist: -4.6

Results for C=Cn1cc[n+](CC(=O)c2ccc(C)cc2)c1 ?
Calb biofilm kill: 6.1; S1P4 antagonist: -3.4; S1P4 agonist: 18.5*; TbHK1 inh: -5.0; S1P3 antagonist: 2.8; Dynein transport: -0.592; S1P4 ag conf: -1.8; S1P1 agonist: -3.6

Results for Cc1ccc(NC(=O)COC(=O)[C@H](C)N2C(=O)C3CC=CCC3C2=O)cc1S(=O)(=O)N(C)C (stereo not given in full) ?
Calb biofilm kill: -5.7; S1P4 antagonist: -16.6; S1P4 agonist: 15.6*; TbHK1 inh: -1.1; S1P3 antagonist: -22.2; Dynein transport: 1.31; S1P4 ag conf: -1.1; S1P1 agonist: -4.9

What do the screens show for `COCCn1c(N)c(C(=S)NC(=O)c2cccs2)c(=O)[nH]c1=O`?
Calb biofilm kill: 4.6; S1P4 antagonist: 5.8; S1P4 agonist: -1.1; TbHK1 inh: -23.9; S1P3 antagonist: -20.7; Dynein transport: 1.97

Results for CCCN1C(=O)/C(=C/c2c(N3CCNC(=O)C3CC(=O)OCC)nc3c(C)cccn3c2=O)SC1=S (stereo not given) ?
Calb biofilm kill: 16.5; S1P4 antagonist: -0.8; S1P4 agonist: 0.0; TbHK1 inh: -19.6; S1P3 antagonist: 15.0; Dynein transport: -0.845

What do the screens show for `COC(=O)c1ccc(NC(=O)c2ccccc2)o1`?
S1P4 antagonist: -7.4; S1P4 agonist: 24.8*; TbHK1 inh: -9.8; Dynein transport: -0.53; S1P4 ag conf: -1.8; S1P1 agonist: -4.8

Results for COc1cc(/C=C/C(=O)O)cc(S(=O)(=O)N2CCc3ccccc3C2)c1OC ?
Calb biofilm kill: 4.3; S1P4 antagonist: 9.3; S1P4 agonist: 2.0; TbHK1 inh: 1.7; S1P3 antagonist: -0.9; Dynein transport: -1.16

What do the screens show for `O=[N+]([O-])c1ccc(N2CCN(C(=S)c3cccc([N+](=O)[O-])c3)CC2)cc1`?
Calb biofilm kill: 23.0; S1P4 antagonist: 7.4; S1P4 agonist: -1.0; TbHK1 inh: 1.6; S1P3 antagonist: 0.0; Dynein transport: 0.602

Results for CCCCCCCCc1nnc(N)s1 ?
Calb biofilm kill: 17.9; S1P4 antagonist: -15.2; S1P4 agonist: 0.4; TbHK1 inh: -1.8; S1P3 antagonist: 2.1; Dynein transport: -0.176

What do the screens show for `COc1ccccc1/C=C/C(=O)Nc1nc(N)n(-c2ccccc2)n1`?
Calb biofilm kill: 20.8; S1P4 antagonist: 11.7; S1P4 agonist: 0.0; TbHK1 inh: -45.7; S1P3 antagonist: 16.8; Dynein transport: 0.342

What do the screens show for `CN(C)c1ccc(C(C#N)c2ccccc2)nn1` (stereo not given)?
Calb biofilm kill: -1.8; S1P4 antagonist: -6.7; S1P4 agonist: -0.3; TbHK1 inh: -4.7; S1P3 antagonist: -11.9; Dynein transport: 1.06

Results for COC(=O)c1cn(NC(=O)C2CCC(C)CC2)c(=O)c2ccccc12 (stereo not given) ?
S1P4 antagonist: -11.7; S1P4 agonist: -0.3; TbHK1 inh: 1.5; Dynein transport: -0.234
